Holding throughout (assay type): cell-based
Test [1] can be described thus: Activation of rat TRPV3 expressed in HEK293 cells assessed as stimulation of intracellular Ca2+ levels. In short, it runs like this:
(§1)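 HEK293 cells stably transfected with rat TRPA1, rat TRPM8 or rat TRPV3 cDNA. Compounds were applied and the rise in intracellular Ca2+ was recorded.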

The target of test [2] is T1, Transient receptor potential cation channel subfamily M member 8 (Rattus norvegicus, UniProt Q8R455). Nature of the test: Inhibition of rat TRPM8 expressed in HEK293 cells assessed as reduction in […] icilin-stimulated increase in intracellular Ca2+ levels.
The subject of the next test is HEK293. Description: Activation of rat TRPV3 expressed in HEK293 cells assessed as stimulation of intracellular Ca2+ levels relative to 4 uM ionomycin. In short, it runs like this: (§2)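 Efficacy on HEK293 cells stably expressing rat TRPM8 or rat TRPV3 is the intracellular Ca2+ elevation expressed as percent of the ionomycin response.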
Test [3] deals with Transient receptor potential cation channel subfamily A member 1 (Rattus norvegicus) (UniProt Q6RI86). Description: Activation of rat TRPA1 expressed in HEK293 cells assessed as stimulation of intracellular Ca2+ levels relative to 100 uM allyl isothiocyanate. In short, it runs like this:
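Efficacy on stably transfected rat TRPA1-HEK293 cells is the intracellular Ca2+ rise expressed as percent of the allyl isothiocyanate response. Means ± SEM, N = 3.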

Test [4] addresses T2, Transient receptor potential cation channel subfamily A member 1 (Rattus norvegicus, UniProt Q6RI86). Nature of the test: Inhibition of rat TRPA1 expressed in HEK293 cells assessed as reduction in 100 uM allyl isothiocyanate-stimulated increase in intracellular Ca2+ levels. In short, it runs like this: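 Rat TRPA1-HEK293 stable cells were preincubated 5 min with compound, then incubation continued with allyl isothiocyanate.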

Test [5] addresses T2, Transient receptor potential cation channel subfamily A member 1. Description: Activation of rat TRPA1 expressed in HEK293 cells assessed as stimulation of intracellular Ca2+ levels. An outline of the steps:
as §1

Test [6] has as its target T1, Transient receptor potential cation channel subfamily M member 8. Nature of the test: Activation of rat TRPM8 expressed in HEK293 cells assessed as stimulation of intracellular Ca2+ levels. In short, it runs like this:
as §1

Test [7] shares this target. Description: Inhibition of rat TRPM8 expressed in HEK293 cells assessed as reduction in 20 uM menthol-stimulated increase in intracellular Ca2+ levels. In short, it runs like this:
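IC50 on rat TRPM8 stably expressed in HEK293 cells, measured as inhibition of the intracellular Ca2+ response to icilin or menthol. Means ± SEM, N = 3.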

For test [8], the target named is Transient receptor potential cation channel subfamily M member 8 (Rattus norvegicus) (UniProt Q8R455). Description: Activation of rat TRPM8 expressed in HEK293 cells assessed as stimulation of intracellular Ca2+ levels relative to 4 uM ionomycin. An outline of the steps:
as §2

The nature of test [9]: Inhibition of rat TRPV3 expressed in HEK293 cells assessed as reduction in 100 uM thymol-stimulated increase in intracellular Ca2+ levels.

pEC50, pIC50: −log10 of the molar value.

T1 sequence (Q8R455 whole entry): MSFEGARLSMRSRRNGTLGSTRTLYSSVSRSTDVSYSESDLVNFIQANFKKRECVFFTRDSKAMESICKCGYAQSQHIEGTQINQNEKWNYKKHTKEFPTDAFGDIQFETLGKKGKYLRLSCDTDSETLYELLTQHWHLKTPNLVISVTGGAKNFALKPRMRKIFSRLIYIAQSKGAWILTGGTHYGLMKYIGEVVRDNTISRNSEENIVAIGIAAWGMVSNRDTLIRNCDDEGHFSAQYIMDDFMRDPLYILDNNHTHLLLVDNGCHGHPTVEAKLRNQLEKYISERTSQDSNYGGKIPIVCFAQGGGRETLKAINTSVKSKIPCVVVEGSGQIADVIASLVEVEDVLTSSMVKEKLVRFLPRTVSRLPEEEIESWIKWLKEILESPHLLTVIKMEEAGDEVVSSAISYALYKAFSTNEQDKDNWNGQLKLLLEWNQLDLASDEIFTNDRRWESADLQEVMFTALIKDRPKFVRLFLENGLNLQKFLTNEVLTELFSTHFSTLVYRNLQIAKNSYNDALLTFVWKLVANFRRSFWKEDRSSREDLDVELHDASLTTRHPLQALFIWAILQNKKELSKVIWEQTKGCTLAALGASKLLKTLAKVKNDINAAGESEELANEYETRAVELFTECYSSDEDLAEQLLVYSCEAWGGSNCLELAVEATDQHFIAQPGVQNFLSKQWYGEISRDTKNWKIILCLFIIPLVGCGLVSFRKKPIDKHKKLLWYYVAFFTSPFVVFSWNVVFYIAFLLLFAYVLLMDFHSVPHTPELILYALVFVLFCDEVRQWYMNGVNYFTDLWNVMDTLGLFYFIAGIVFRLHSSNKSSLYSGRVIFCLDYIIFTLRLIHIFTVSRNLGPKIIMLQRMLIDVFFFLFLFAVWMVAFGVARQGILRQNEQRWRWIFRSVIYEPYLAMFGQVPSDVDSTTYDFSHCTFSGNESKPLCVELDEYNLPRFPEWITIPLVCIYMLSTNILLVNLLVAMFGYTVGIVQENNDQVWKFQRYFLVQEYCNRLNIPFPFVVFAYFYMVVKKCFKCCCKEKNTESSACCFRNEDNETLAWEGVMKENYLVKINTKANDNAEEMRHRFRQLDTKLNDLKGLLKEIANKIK
T2 sequence (Q6RI86 whole entry): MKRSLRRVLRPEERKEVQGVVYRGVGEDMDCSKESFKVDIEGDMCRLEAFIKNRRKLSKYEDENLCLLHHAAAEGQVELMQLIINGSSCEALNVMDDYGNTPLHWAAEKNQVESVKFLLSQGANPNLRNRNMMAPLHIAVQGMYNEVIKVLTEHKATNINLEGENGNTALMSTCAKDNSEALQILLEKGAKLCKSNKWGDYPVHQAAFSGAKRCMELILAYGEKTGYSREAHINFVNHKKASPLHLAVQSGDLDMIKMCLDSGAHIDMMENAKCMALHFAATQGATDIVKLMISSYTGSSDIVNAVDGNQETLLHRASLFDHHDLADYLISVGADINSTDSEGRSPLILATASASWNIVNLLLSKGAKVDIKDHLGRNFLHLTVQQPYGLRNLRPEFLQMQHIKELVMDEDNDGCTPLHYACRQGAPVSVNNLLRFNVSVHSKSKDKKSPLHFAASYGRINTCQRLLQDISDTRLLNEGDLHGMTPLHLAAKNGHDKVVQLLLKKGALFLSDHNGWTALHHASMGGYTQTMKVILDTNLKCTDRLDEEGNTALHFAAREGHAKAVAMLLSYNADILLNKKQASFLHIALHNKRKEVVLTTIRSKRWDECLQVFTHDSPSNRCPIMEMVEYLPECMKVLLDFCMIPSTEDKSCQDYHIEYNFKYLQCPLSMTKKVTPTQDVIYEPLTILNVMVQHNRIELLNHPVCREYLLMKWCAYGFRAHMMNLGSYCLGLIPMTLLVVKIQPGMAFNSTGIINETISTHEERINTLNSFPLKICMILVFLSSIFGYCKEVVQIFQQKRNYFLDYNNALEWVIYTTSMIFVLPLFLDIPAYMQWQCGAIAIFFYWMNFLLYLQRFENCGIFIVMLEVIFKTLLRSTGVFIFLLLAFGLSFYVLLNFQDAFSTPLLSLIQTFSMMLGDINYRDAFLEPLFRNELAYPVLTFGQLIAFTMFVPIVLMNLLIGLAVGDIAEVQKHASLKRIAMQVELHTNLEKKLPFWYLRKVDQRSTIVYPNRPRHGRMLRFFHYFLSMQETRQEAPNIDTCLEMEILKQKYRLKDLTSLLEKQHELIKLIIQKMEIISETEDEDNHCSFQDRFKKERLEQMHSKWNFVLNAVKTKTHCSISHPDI
Transient receptor potential cation channel subfamily M member 8 (Rattus norvegicus), sequence (Q8R455 whole entry, looked up): as the sequence (Q8R455 whole entry) above
Transient receptor potential cation channel subfamily A member 1 (Rattus norvegicus), sequence (Q6RI86 whole entry): as the sequence (Q6RI86 whole entry) above

By pEC50 is commonly meant the negative decadic logarithm of the EC50, by convention in mol/L. As usually defined, the pIC50 is −log10 of the IC50, conventionally taken in molar units. As for `Cc1ccc(C(C)C)c(NC(=O)c2ccc(C(C)(C)C)cc2)c1`, the figures for the pEC50 in test [1], in [5] and in test [6] were 4.97, 5.19 and 6.36, respectively. Moreover, the pIC50 in [2] was 6.00; in [4], 5.06; in test [7] it was 6.00; in test [9], 5.21. In addition, the results for the Efficacy (in the test on HEK293; in test [3]; in test [8]) were 34.8%, 204% and 24.5%, respectively.

Values taken from ChEMBL document CHEMBL2086321, “Modulation of thermo-transient receptor potential (thermo-TRP) channels by thymol-based compounds” (Bioorg Med Chem Lett, 2012).
